An excerpt weighted towards active compounds, which were near 1.4% of everything screened.
CAL PDZ FP-1 = CAL PDZ (human) peptide binding inhibition; Q9HD26; purified CAL PDZ, TMR-peptide fluorescence polarization, 1 h; inhibition, % at 24.9 µM; 0.92% of 300,000 active;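 active = mean inhibition of at least 30% with at least half of replicates also reaching 30%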
Dyrk1A ADPGlo = blocks rat Dyrk1A kinase activity; 0.43% of 310,000 active; ADP-Glo luminescence, NFATc1 peptide; AID 504441; Q63470; inhibition, % at 12.5 µM; in the data active = inhibition above about 50%
CAL PDZ FP-2 = blocks peptide binding to human CAL PDZ domain | 0.02% of 330,000 active | Q9HD26 | inhibition, % at 20 µM | purified CAL PDZ, TMR-peptide fluorescence polarization, 1 h | AID 504414;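 active = highest replicate inhibition of at least 40%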
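Test system: purified CerCALP PDZ construct; Compound dosing: one concentration, 20 µM compound; Also added: TMR-labelled reporter peptide T*-PRC34 bound in PDZ groove; Read-out: inhibition from polarization loss; Controls: unlabelled peptide and DMSO controls; Signal: FP readout, S and P plane fluorescence; Incubation: 1 h at RT.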
CDK5 p35 inh = blocks human CDK5/p35 kinase activity | Recombinant CDK5/p35, ADP-Glo luminescence, 60 min | inhibition, % at 10 µM | 0.01% of 330,000 active | AID 488839;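 active = highest replicate inhibition of at least 50% and at least 75% of replicates reaching 50%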
Target sequence (Q00535 whole entry, looked up): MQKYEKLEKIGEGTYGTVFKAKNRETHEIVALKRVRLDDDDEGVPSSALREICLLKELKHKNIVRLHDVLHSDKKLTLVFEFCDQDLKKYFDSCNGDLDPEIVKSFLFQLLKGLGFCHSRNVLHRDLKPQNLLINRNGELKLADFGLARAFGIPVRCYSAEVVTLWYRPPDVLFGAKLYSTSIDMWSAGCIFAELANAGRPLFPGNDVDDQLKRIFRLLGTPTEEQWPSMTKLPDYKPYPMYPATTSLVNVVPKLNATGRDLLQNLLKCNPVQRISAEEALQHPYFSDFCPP
Target sequence (Q15078 whole entry, looked up): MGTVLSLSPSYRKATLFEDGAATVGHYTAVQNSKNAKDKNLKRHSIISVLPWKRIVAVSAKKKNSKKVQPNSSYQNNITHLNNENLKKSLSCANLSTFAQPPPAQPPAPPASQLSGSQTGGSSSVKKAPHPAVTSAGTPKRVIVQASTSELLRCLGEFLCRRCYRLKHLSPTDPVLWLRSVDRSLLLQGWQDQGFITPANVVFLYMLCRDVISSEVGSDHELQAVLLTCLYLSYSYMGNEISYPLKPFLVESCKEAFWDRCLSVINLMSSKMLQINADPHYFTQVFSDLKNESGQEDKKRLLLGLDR
Tb MetRS inh = Trypanosoma brucei MetRS inhibition. purified T. brucei MetRS, ATP depletion, Kinase-Glo luminescence. inhibition, % at 11.9 µM. 0.4% of 360,000 active;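 active = inhibition above a per-plate cutoff of the control wells' mean inhibition plus 3 SD, cut at about 5.5% in these data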
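Material: T. brucei methionyl-tRNA synthetase, purified; reagent: substrates ATP, L-methionine and bulk Escherichia coli tRNA; dosing: 11.9 µM single point; timing: 15 min plus 2 h at 25 °C; detection: luminescence of leftover ATP; evaluation: % inhibition; control set: DMSO-only wells as low control; replicates: singlicate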
PvdQ acylase = P. aeruginosa PvdQ acylase inhibition; purified PvdQ acylase, fluorescence plate reader; inhibition, % at 10 µM; 0.063% of 340,000 active; in the data active = inhibition above about 30%, passing the limit was not always enough
Of the large screens only hits and unclear results are named; the others gave an inactive call.

CN1CCN(c2ccccc2NC(=O)c2ccc(N3CCCC3)c([N+](=O)[O-])c2)CC1	CAL PDZ FP-1 43, CAL PDZ FP-2 58
CCOc1cc(/C=N/NC(=O)c2ccncc2)cc(Cl)c1OS(C)(=O)=O	CAL PDZ FP-1 53.5 (no result: CDK5 p35 inh)
COc1n[nH]c(C(=O)Nc2nc3ccccc3s2)c1[N+](=O)[O-]	CAL PDZ FP-1 66
CCOCCCNC(=O)c1ccc(OC(C)=O)cc1	CAL PDZ FP-1 37
Cc1ccc2nc(NC(=O)C3CCN(S(=O)(=O)c4cccs4)CC3)sc2c1	none (no result: CAL PDZ FP-1, CAL PDZ FP-2)
Cc1cc(C(=O)OCC(=O)NCCN2C(=O)CSC2=O)ccc1[N+](=O)[O-]	CAL PDZ FP-1 90
CC1=CC(C)(C)Nc2ccc(OC(=O)C(Cc3ccccc3)N3C(=O)c4ccccc4C3=O)cc21 (stereo unspecified)	CAL PDZ FP-1 67.9
COc1ccc(CNC[C@H]2O[C@@H](n3ccc(=O)[nH]c3=O)[C@H](O)[C@@H]2O)cc1	none (no result: CAL PDZ FP-1, Dyrk1A ADPGlo, CAL PDZ FP-2, CDK5 p35 inh, PvdQ acylase)
C=CCn1c(-c2cccc3ccccc23)n[nH]c1=S	CAL PDZ FP-1 50 (no result: Dyrk1A ADPGlo)
Cc1ccccc1CSCCNC(=S)Nc1ccccc1	none
CCCc1nc2ccc(Cl)cn2c1Cc1ccsc1	none (no result: CAL PDZ FP-1, Dyrk1A ADPGlo, CAL PDZ FP-2, CDK5 p35 inh, PvdQ acylase)
O=S(=O)(O)c1cc(O)c2c(O)c(N=Nc3cc(Cl)ccc3O)c(S(=O)(=O)O)cc2c1	Tb MetRS inh 18
O=S1(=O)CC(N2CCCCC2)CN1C1CCCCC1 (stereo unspecified)	none (no result: CAL PDZ FP-1, Dyrk1A ADPGlo, CAL PDZ FP-2, CDK5 p35 inh, PvdQ acylase)
CCN(CC)S(=O)(=O)c1ccc(N2CCOCC2)c(NS(=O)(=O)c2ccc(C)c(C)c2)c1	CAL PDZ FP-1 89
Cc1noc(NS(=O)(=O)c2ccc(NC(=O)c3ccc(N(C)C)cc3)cc2)c1C	CAL PDZ FP-1 58
Nc1nonc1-n1nnc(C(=O)N/N=C/c2ccccn2)c1CNc1ccccc1	CAL PDZ FP-1 131
Cc1ccc2cc3c(N)c(C(=O)N4CCOCC4)sc3nc2c1	CAL PDZ FP-1 53
O=c1c2ccccc2nnn1Cc1ccc(F)cc1	none
Oc1cccc2ccc(/C=C/c3ccccc3Br)nc12	CAL PDZ FP-1 59
CCC(C)NC(=S)Nc1ccccc1 (stereo unspecified)	CAL PDZ FP-1 75.5
O=C(Nc1ccc2ccccc2c1)C(c1ccc(C(F)(F)F)cc1)n1c(=O)c(-c2cc3ccccc3[nH]2)nc2ccccc21 (stereo unspecified)	none (no result: CAL PDZ FP-1, Dyrk1A ADPGlo, CAL PDZ FP-2, CDK5 p35 inh, PvdQ acylase)
Cc1ccc2nc(-c3cccc(Br)c3)c(Cc3ccccn3)n2c1	none (no result: CAL PDZ FP-1, Dyrk1A ADPGlo, CAL PDZ FP-2, CDK5 p35 inh, PvdQ acylase)
Cc1ccc(NC(=O)NNS(=O)(=O)c2ccc(Br)cc2)cc1	none
COc1cc(/C=C2/SC(=S)N(CC(=O)O)C2=O)ccc1OC(=O)c1ccco1	none
COc1cc(SC)ccc1C(=O)N1CCN(Cc2ccc3c(c2)OCO3)CC1	CAL PDZ FP-1 46
CCOc1cccc(-c2c(C(=O)N/N=C/c3ccncc3)nnn2-c2nonc2N)c1	Dyrk1A ADPGlo 60
Cn1ncc2cc3c(Nc4ccc(Cl)cc4)cccc3nc21	none (no result: CAL PDZ FP-1, Dyrk1A ADPGlo, CAL PDZ FP-2, CDK5 p35 inh, PvdQ acylase)
COc1cccc(C(=O)NNC(=S)NC2CCCCC2)c1	none
Cc1ccc(-c2ccc(S(=O)(=O)NCc3ccco3)cc2)cc1	CAL PDZ FP-1 active
O=C(NCCSCc1c(F)cccc1Cl)Nc1ccccc1	Tb MetRS inh 7.8 (no result: CAL PDZ FP-2)
COc1ccc(NC(=O)Nc2nnc(C(C)(C)C)s2)cc1	CAL PDZ FP-1 47
COc1cc(C(=O)N2CCN(c3ccccn3)CC2)cc(OC)c1OC	CDK5 p35 inh 89
COc1ccc(OC)c(NC(=O)COC(=O)CNC(=O)c2ccc(OC)c(OC)c2)c1	none
CC1=C(C(=O)N2CCCCCC2)CC(CC(=O)NC2CC2)C(=O)N1Cc1ccccc1 (stereo unspecified)	none (no result: CAL PDZ FP-1, Dyrk1A ADPGlo, CAL PDZ FP-2, CDK5 p35 inh, PvdQ acylase)
CCOC(=O)c1cnc2nc(Cc3ccccc3)[nH]n2c1=O	none (no result: CAL PDZ FP-1)
COc1ccc(C(NC(=O)C2CCN(CCOc3ccc(Cl)cc3Cl)CC2)c2cccs2)cc1 (stereo unspecified)	none (no result: CAL PDZ FP-1, Dyrk1A ADPGlo, CAL PDZ FP-2, CDK5 p35 inh, PvdQ acylase)
C=CCN1C=CC=C/C1=C1\SC(=S)N(C)C1=O	CAL PDZ FP-1 35
C#Cc1cccc(Nc2nc(NCc3ccccc3)nc3ccsc23)c1	none (no result: CAL PDZ FP-1, Dyrk1A ADPGlo, CAL PDZ FP-2, CDK5 p35 inh, PvdQ acylase)
Cc1[nH]c2ccccc2c1C(=O)C(=O)N1CCCc2ccccc21	none
O=C(NC1CCCC1)C(C1CC1)n1c(-c2ccccn2)nc2ccccc21 (stereo unspecified)	none (no result: CAL PDZ FP-1, Dyrk1A ADPGlo, CAL PDZ FP-2, CDK5 p35 inh, PvdQ acylase)
O=C(COC(=O)COc1ccc(Cl)cc1Br)NC1CCCCCC1	none (no result: Dyrk1A ADPGlo)
Cn1cc(Cc2ccc(C(=O)NC34CC5CC(CC(C5)C3)C4)cn2)c2ccccc21	none (no result: CAL PDZ FP-1, Dyrk1A ADPGlo, CAL PDZ FP-2, CDK5 p35 inh, PvdQ acylase)
COc1ccc(C(=O)N2CCCC(CCC(=O)NCc3ccc(F)c(F)c3)C2)o1 (stereo unspecified)	CAL PDZ FP-1 51
CC1(C(=O)Nc2cnc3ccccc3c2)CCN1Cc1cc2ccccc2o1 (stereo unspecified)	none (no result: CAL PDZ FP-1, Dyrk1A ADPGlo, CAL PDZ FP-2, CDK5 p35 inh, PvdQ acylase)
CCN(CC)CCC12CC(C)OC1=Nc1ccccc1NC2=O (stereo unspecified)	none (no result: CAL PDZ FP-1, Dyrk1A ADPGlo, CAL PDZ FP-2, CDK5 p35 inh, PvdQ acylase)
O=C(CSc1nnc(CNC(=O)c2cccs2)o1)Nc1ccccc1C(F)(F)F	CAL PDZ FP-1 103
Cn1c(CNC(=O)CCNC(=O)c2ccccc2)cc(=O)n(C)c1=O	none (no result: Dyrk1A ADPGlo, CDK5 p35 inh)
CN(C)C(=O)CN1C(=O)C2CC=C(Cl)CC2C1=O (stereo unspecified)	CAL PDZ FP-1 32.0
